PolyA inhibitor: polyadenylation inhibitors in yeast reporter cells, primary screen, luminescence, S. cerevisiae | 300,000 tested, 0.02% active | AID 1875, 2009 | activity score, % at 12 µM | S. cerevisiae SKY197-pL101 polyadenylation reporter, beta-gal luminescence; efflux-impaired pdr1/pdr3 knockout yeast; score 100 = 6 SD above DMSO;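 active means lowest replicate activity score at least 50, where 100 means six control SD above control mean; inconclusive means lowest score under 50 but half or more replicates reach 50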;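 further: yeast exposed to compound for 9 h at 30 °C; higher score means more reporter readthrough which indicates perturbed polyadenylation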
NLRP3 yeast inh: NALP3 inflammasome inhibitors in reconstituted yeast, primary screen, luminescence, uHTS; Yeast reconstituted NLRP3/ASC/caspase-1, beta-gal luminescence, 24 h; inhibition, % at 10 µM; 330,000 tested, 0.39% active;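 active means inhibition of 50% or more; inactive means inhibition below 50%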
L major viab: Leishmania major promastigote growth inhibition, primary screen | Leishmania major promastigotes, resazurin fluorescence viability | inhibition, % at 10 µM | 200,000 tested, 9% active; in the data active means inhibition above about 50%;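 further: promastigotes grown with compound for 44 hours at 28 °C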
NALP1 yeast inh: NALP1 inflammasome inhibitors in reconstituted yeast, colorimetric, S. cerevisiae, triplicate retest; S. cerevisiae NALP1/ASC/caspase-1 growth, X-gal OD620, 72 h; inhibition, % at 10 µM; 280,000 tested, 0.61% active; AID 2071, 2009; in the data active means inhibition mostly above about 24%, no sharp cut-off; inactive means mostly below about 32%
T cruzi repl: inhibitors of intracellular T. cruzi growth, primary screen, luminescence, NIH3T3 host cells; T. cruzi beta-gal in NIH3T3, 90 h; inhibition, % (concentration not given with the values); 300,000 tested, 1.4% active; AID 1885, 2009;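 active means mean inhibition across valid replicates above about 55%, limit read from the data; inconclusive means mean below that limit but half or more replicates reach it; inactive means mean below it, under half of replicates reach it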;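 further: signal also drops with host cell toxicity which is not excluded here; higher percent means less beta-gal luminescence so fewer parasites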
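compound dosing = single 50 nL compound addition per well in DMSO | material = NIH/3T3 host cells with β-galactosidase reporter T. cruzi | input = 5,000 host fibroblasts per well | timing = ≥90 h infection period, 3 h prior cell attachment | read-out basis = percent inhibition of parasite-derived β-gal signal | detection = GalScreen β-gal luminescence, detergent lysis, 60 min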
Calb FLC: C. albicans growth inhibition with fluconazole, primary screen, CaCi-2 strain, Alamar Blue fluorescence. C. albicans CaCi-2 (fluconazole-resistant clinical isolate) + fluconazole, 48 h. growth inhibition, % (no concentration beside the values). 300,000 tested, 0.57% active. AID 1979, 2009;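 active means growth inhibition above about 58% in most replicates, limit read from the data, passing the limit was not always enough; inconclusive means exactly half the replicates above a set limit; inactive means most replicates below a set limit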;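 further: all wells also contain fluconazole at 8 µg/ml as a sub-toxic cotreatment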
Each line names hits and unclear results; the compound was inactive in the other large screens. The sample as a whole holds a higher share of hits than the screen did.

O=C(COC(=O)c1cccc(NS(=O)(=O)c2ccc(F)c(F)c2)c1)NC(=O)NC1CCCCC1	L major viab 81.5
CN(C)S(=O)(=O)N1CCC(CO)(CCc2ccccc2)CC1	none
COc1ccc(NC(=O)Nc2ccccc2OC)cc1	none
Cc1cc(C(C)(C)C)cc(C)c1CCNC(=O)c1ccc[n+]([O-])c1	none (no result: L major viab)
CCN(CC)S(=O)(=O)c1cc(NC(=O)CSc2nc3c(cc2C#N)C(=O)CC(C)(C)C3)ccc1C	none
O=[N+]([O-])c1ccc2nc(CCCc3nc4ccc([N+](=O)[O-])cc4[nH]3)[nH]c2c1	NALP1 yeast inh 32, Calb FLC inconclusive
Cc1ccc(S(=O)(=O)N2C(=O)CCC2C(=O)NCc2ccco2)cc1 (configuration not stated)	NALP1 yeast inh 40
CCCC[n+]1ccn(C2=C([O-])c3ccccc3C(=O)/C2=N\S(=O)(=O)c2ccc(Br)cc2)c1	none
Cc1ccc(OCc2nnc(SCc3cc(=O)[nH]c4ccccc34)n2-c2ccccc2)cc1	L major viab 73
CC1=CC(C)(C)N2C(=O)C3(NCCc4c3[nH]c3ccccc43)c3cc(C)cc1c32 (configuration not stated)	none (no result: L major viab, NALP1 yeast inh)
COc1ccc(/C=C2\SC(=O)N(CCNC(=O)Cn3cnnn3)C2=O)cc1	L major viab 56
O=C(Nc1ccccc1)N1CCCN(Cc2ccccc2F)C1	none
FC(F)(F)c1cc(-c2ccc(Cl)cc2)nc(NCc2cccnc2)n1	T cruzi repl 70.1
CC1CCCCN1C(=O)C(=O)c1cn(CC(=O)N2CCCCCC2)c2ccccc12 (configuration not stated)	T cruzi repl 64 (no result: L major viab)
CCOC(=O)c1c(NC(=O)CN2CCCCC2)sc2c1CCN(C(=O)OCC)C2	T cruzi repl 60
CCOc1ccc(N/C(N)=N/c2nc(CSc3nnc(C)s3)cc(=O)[nH]2)cc1	NALP1 yeast inh 39 (no result: L major viab)
CC(C)CN(C(=O)c1ccco1)c1nc2ccccc2s1	none
CCOC(=O)c1ccc(N2CCN(c3ccc(F)cc3)CC2)c(NC(=O)Nc2cccc(OC)c2)c1	L major viab 96
Cn1cc(CN2CCCC(CNC(=O)c3ccc4c(c3)OCO4)C2)c2ccccc21 (configuration not stated)	T cruzi repl 66.5
COc1ccc2nc(/N=C(\N)NC(=O)C(C)(C)C)nc(C)c2c1	L major viab 50.8
Cc1ccc(C)c(NC(=O)c2cc[n+](C)cc2)c1	none (no result: L major viab)
O=C(NCc1ccccn1)C1C2C=CC(C2)C1C(=O)Nc1ccc(F)cc1 (configuration not stated)	L major viab 76
O=C(CCC1CCCN(C(=O)c2ccoc2)C1)NCc1ccccc1F (configuration not stated)	none
CCOc1cc(/C=C2\SC(=S)N(NS(=O)(=O)c3ccccc3)C2=O)ccc1O	Calb FLC 88 (no result: L major viab)
Cc1ccc(C(C)C)c(OCC(=O)NNC(=O)C2CSC3(C)CCC(=O)N23)c1 (configuration not stated)	none (no result: PolyA inhibitor, L major viab, NALP1 yeast inh, T cruzi repl, Calb FLC)
CCC(C)c1ccc(OCCn2ccnc2)cc1 (configuration not stated)	L major viab 60, NALP1 yeast inh 53
COc1ccc(/C=C/C(=O)c2c(O)ccc3c(C)cc(=O)oc23)cc1	L major viab 88
Cn1c(N)c(C(=O)CCl)c(=O)n(Cc2ccccc2)c1=O	L major viab 62.5
CC(C)NC(=O)/C(C#N)=C/c1ccc(N(C)C)o1	none (no result: L major viab)
COc1ccc(C(=O)Nc2nc(-c3ccc([N+](=O)[O-])cc3)c(-c3ccccc3)s2)cc1	L major viab 68 (no result: NALP1 yeast inh)
COc1ccc(CNC(=O)c2ccc(Cl)c(S(=O)(=O)N3CCOCC3)c2)cc1OC	none (no result: PolyA inhibitor, L major viab, NALP1 yeast inh, T cruzi repl, Calb FLC)
COc1ccc(CNCC(O)COc2cccc3c2OC(C)(C)C3)cc1 (configuration not stated)	L major viab 86
OCC[C@@H]1C[C@H](O)[C@@H](O)[C@@]2(OCCCc3ccccc32)O1	none (no result: L major viab)
Clc1ccc(Sc2oc(/C=N/n3cnnc3)cc2Br)cc1	L major viab 71 (no result: PolyA inhibitor)
Cc1cc(C)c2ccc(NN)nc2c1O	L major viab 99
CC[C@@H](C)[C@H](CNC)NC[C@@H](Cc1cccc2ccccc12)NCCc1cccc(C(F)(F)F)c1	Calb FLC 112 (no result: L major viab)
Cc1ccc(C2=NN3C(C2)c2ccccc2OC32C(=O)Nc3ccccc32)cc1 (configuration not stated)	L major viab 100
CC(=O)NCC1CCCN(Cc2cn(-c3ccccc3)nc2-c2ccc3c(c2)OCO3)C1 (configuration not stated)	none
COc1ccccc1NC(=O)C(=O)N/N=C/c1cccs1	L major viab 55
O=C1NC(=NCc2ccccc2)S/C1=C/c1ccc(O)cc1	L major viab 63.1
CC(=O)Nc1ccc(N(CC(O)Cn2c3ccccc3c3ccccc32)S(=O)(=O)c2ccc(C)cc2)cc1 (configuration not stated)	L major viab 62
CCOc1ccc(S(=O)(=O)Nc2cc(S(=O)(=O)N(CC)CC)ccc2N2CCCC2)cc1	L major viab 94.8
Cc1nonc1C(=O)N/N=C/c1ccc(O)cc1O	L major viab 98
Cc1cc(C)c(S(=O)(=O)c2cc(F)ccc2C)c(Cl)n1	T cruzi repl 65 (no result: L major viab)
O=C1N/C(=C/c2ccc(Br)cc2)C(O)=C1C=NCc1ccccc1	L major viab 79
S=C(NCCN1CCOCC1)Nc1ccc(Cl)cc1Cl	L major viab 96
OCCC1CN(Cc2ccncc2)CCN1C1CCCC1 (configuration not stated)	none
Cc1cccc(NC(=O)CSc2nnc(CNC(=O)c3ccc(S(=O)(=O)N(C)C)cc3)n2-c2ccccc2)c1	L major viab 54.7
O=C(Nc1cc(SCCO)cc([N+](=O)[O-])c1)c1ccco1	L major viab 61
CCN(CC)c1ccc(CNc2nc3ccccc3n2CCN2CCCCC2)cc1	L major viab 100.5, T cruzi repl 59.9
COc1ccc(/C=N/Nc2nnc(Cc3ccc(OC)c(OC)c3)c(=O)[nH]2)cc1OC	L major viab 81
COc1ccc(C(=O)NC(Nc2ccc(C)cc2)C(Cl)(Cl)Cl)cc1 (configuration not stated)	L major viab 75
Cn1cc(C(=O)N/N=C/C(Br)=C\c2ccccc2)ccc1=O	L major viab 80.4
CCSc1ccc([C@@H]2[C@H]3C(=O)N(C)C(=O)[C@H]3[C@]3(C(=O)OC)CCCCN23)cc1	none (no result: PolyA inhibitor, L major viab, NALP1 yeast inh, T cruzi repl, Calb FLC)
Cc1ccccc1C(=O)Nc1cc(S(=O)(=O)N2CCOCC2)ccc1N1CCN(C)CC1	none (no result: PolyA inhibitor, L major viab, NALP1 yeast inh, T cruzi repl, Calb FLC)
Cc1nn(-c2ccccc2)c(NC(=O)c2cccs2)c(-c2ccccc2)c1=O	none
Nc1c(S(=O)(=O)c2cccs2)c2nc3ccccc3nc2n1/N=C/c1cccc(O)c1	L major viab 58.5
COc1cc(NC(=O)c2ccc(C)cc2)c(OC)cc1NC(=O)CN1CCCCC1	L major viab 62
COc1cc(NC(=O)CN2CCCCC2)c(C)cc1[N+](=O)[O-]	none
O=C(/C=C/c1ccc(Cl)cc1)c1cccnc1	L major viab 100 (no result: T cruzi repl)
Cc1ccc(-n2c(SCc3cn4ccsc4n3)nc3ccccc3c2=O)cc1	L major viab 85.0 (no result: Calb FLC)
C=CCSc1nnc(NC(=O)CN2C(=O)NC3(CCCC3)C2=O)s1	none (no result: L major viab)
O=C(Cn1c(=O)cnc2ccccc21)Nc1ccccc1N1CCOCC1	none (no result: L major viab)
O=C(COc1ccc([N+](=O)[O-])cc1Cl)NCCc1ccccc1	NALP1 yeast inh 73
